In ChEMBL document CHEMBL1147379, “Antineoplastic agents, 256. Cell growth inhibitory isocarbostyrils from Hymenocallis” (1993):
≈ marks a conversion by molar mass, not a printed value.

Legend:
Assay type in all cases: functional
[1] = test system: SNB-78; assay: Growth inhibition of human SNB78 cells; conditions: read-out: pTGI (converted)
How it was run: (§1)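 NCI 60-human-tumour-line in vitro primary screen. Each compound tested eight separate times over three concentration ranges (upper limits 10⁻⁴, 10⁻⁵ and 10⁻⁶ M), each range as five 10-fold dilutions. GI₅₀ (also TGI and LC₅₀) derived from the concentration-response curves, reported as averaged values per cell line (negative log₁₀).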

[2] = test system: SF-295; assay: Growth inhibition of human SF295 cells
How it was run: (§2)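 NCI 60-human-tumour-cell-line primary in vitro screen. Each compound was tested eight separate times across three concentration ranges with upper limits of 10⁻⁴, 10⁻⁵ and 10⁻⁶ M. Each range used five 10-fold dilutions. GI₅₀, TGI and LC₅₀ were calculated from the concentration-response curves for each cell line, and averaged mean-graph values were constructed from them.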

[3] = test system: UACC-257; assay: Growth inhibition of human UACC257 cells; how it was run: as §1
[4] = test system: HCC 2998; assay: Growth inhibition of human HCC2998 cells; how it was run: as §2
[5] = test system: TK-10; assay: Growth inhibition of human TK10 cells; how it was run: as §1
[6] = test system: NCI-H522; assay: Growth inhibition of human NCI-H522 cells; how it was run: as §2
[7] = test system: U-251; assay: Growth inhibition of human U251 cells; how it was run: as §1
[8] = test system: CCRF-CEM; assay: Growth inhibition of human CCRF-CEM cells; how it was run: as §2
[9] = test system: A549; assay: Growth inhibition of human A549 cells; how it was run: as §2
[10] = test system: HOP-92; assay: Growth inhibition of human HOP92 cells; how it was run: as §2
[11] = test system: HCT-116; assay: Growth inhibition of human HCT116 cells; how it was run: as §2
[12] = test system: NCI-H460; assay: Growth inhibition of human NCI-H460 cells; how it was run: as §2
[13] = test system: SNB-75; assay: Growth inhibition of human SNB75 cells; how it was run: as §2
[14] = test system: LOX IMVI; assay: Growth inhibition of human LOXIMVI cells; how it was run: as §2
[15] = Growth inhibition of human 786-O cells; how it was run: as §2
[16] = test system: A498; assay: Growth inhibition of human A498 cells; how it was run: as §2
[17] = test system: DLD-1; assay: Growth inhibition of human DLD1 cells; how it was run: as §2
[18] = test system: UACC-62; assay: Growth inhibition of human UACC62 cells; how it was run: as §1
[19] = test system: M14; assay: Growth inhibition of human M14 cells; how it was run: as §2
[20] = test system: SF-539; assay: Growth inhibition of human SF539 cells; how it was run: as §2
[21] = test system: M19-MEL; assay: Growth inhibition of human M19-MEL cells; how it was run: as §2
[22] = Growth inhibition of human LXFL529 cells; how it was run: as §2
[23] = test system: P388; assay: Growth inhibition of mouse P388 cells; conditions: read-out: ED50 (the source's name)
[24] = test system: SW-620; assay: Growth inhibition of human SW620 cells; how it was run: as §1
[25] = test system: SK-MEL-28; assay: Growth inhibition of human SK-MEL-28 cells; how it was run: as §2
[26] = test system: NCI-H226; assay: Growth inhibition of human NCI-H226 cells; how it was run: as §2
[27] = test system: DMS-273; assay: Growth inhibition of human DMS273 cells; how it was run: as §2
[28] = test system: HT-29; assay: Growth inhibition of human HT-29 cells; how it was run: as §2
[29] = test system: OVCAR-4; assay: Growth inhibition of human OVCAR4 cells; how it was run: as §2
[30] = test system: K562; assay: Growth inhibition of human K562 cells; how it was run: as §2
[31] = test system: SK-MEL-5; assay: Growth inhibition of human SK-MEL-5 cells; how it was run: as §2
[32] = read-out: pLC50 (the source's name) (converted)

Compound: O=C1N[C@H]2[C@H](O)[C@H](O)[C@@H](O)C[C@@H]2c2cc3c(cc21)OCO3
- TGI [1]: 912 nM
- GI50 [2]: 141 nM
- CC50 [2, 32]: 41700 nM
- TGI ([2]; read-out: pTGI (converted)): 912 nM
- GI50 [3]: 141 nM
- CC50 [3, 32]: 45700 nM
- TGI ([3]; read-out: pTGI (converted)): 1820 nM
- GI50 [4]: 77.6 nM
- CC50 [4, 32]: 15800 nM
- TGI ([4]; read-out: pTGI (converted)): 813 nM
- GI50 [5]: 251 nM
- CC50 [5, 32]: > 100000 nM
- TGI ([5]; read-out: pTGI (converted)): 1910 nM
- GI50 [6]: 37.1 nM
- CC50 [6, 32]: 3800 nM
- TGI ([6]; read-out: pTGI (converted)): 240 nM
- GI50 [7]: 47.9 nM
- CC50 [7, 32]: 37200 nM
- TGI ([7]; read-out: pTGI (converted)): 1290 nM
- GI50 [8]: 34.7 nM
- CC50 [8, 32]: > 100000 nM
- TGI ([8]; read-out: pTGI (converted)): 525 nM
- GI50 [9]: 100 nM
- CC50 [9, 32]: > 100000 nM
- TGI ([9]; read-out: pTGI (converted)): 1290 nM
- GI50 [10]: 75.9 nM
- CC50 [10, 32]: > 100000 nM
- TGI ([10]; read-out: pTGI (converted)): 741 nM
- GI50 [11]: 33.1 nM
- CC50 [11, 32]: 24000 nM
- TGI ([11]; read-out: pTGI (converted)): 398 nM
- GI50 [12]: 38.9 nM
- CC50 [12, 32]: 52500 nM
- TGI ([12]; read-out: pTGI (converted)): 813 nM
- GI50 [13]: 60.3 nM
- CC50 [13, 32]: 24000 nM
- TGI ([13]; read-out: pTGI (converted)): 437 nM
- GI50 [14]: 33.1 nM
- CC50 [14, 32]: 708 nM
- TGI ([14]; read-out: pTGI (converted)): 158 nM
- GI50 ([15]; 786-0): 110 nM
- CC50 ([15]; 786-0, read-out: pLC50 (the source's name) (converted)): 57500 nM
- TGI ([15]; 786-0, read-out: pTGI (converted)): 2090 nM
- GI50 [16]: 229 nM
- CC50 [16, 32]: 9330 nM
- TGI ([16]; read-out: pTGI (converted)): 1100 nM
- GI50 [17]: 43.6 nM
- CC50 [17, 32]: > 100000 nM
- TGI ([17]; read-out: pTGI (converted)): 832 nM
- GI50 [18]: 100 nM
- CC50 [18, 32]: 11000 nM
- TGI ([18]; read-out: pTGI (converted)): 562 nM
- GI50 [19]: 64.6 nM
- CC50 [19, 32]: 1700 nM
- TGI ([19]; read-out: pTGI (converted)): 347 nM
- GI50 [20]: 60.3 nM
- CC50 [20, 32]: 1410 nM
- TGI ([20]; read-out: pTGI (converted)): 282 nM
- GI50 [21]: 39.8 nM
- CC50 [21, 32]: 5250 nM
- TGI ([21]; read-out: pTGI (converted)): 513 nM
- GI50 ([22]; LXFL 529): 46.8 nM
- CC50 ([22]; LXFL 529, read-out: pLC50 (the source's name) (converted)): 26900 nM
- TGI ([22]; LXFL 529, read-out: pTGI (converted)): 708 nM
- EC50 [23]: 0.02 µg/mL (≈ 0.0682 µM)
- GI50 [24]: 64.6 nM
- CC50 [24, 32]: > 100000 nM
- TGI ([24]; read-out: pTGI (converted)): 2400 nM
- GI50 [25]: 81.3 nM
- CC50 [25, 32]: 44700 nM
- TGI ([25]; read-out: pTGI (converted)): 646 nM
- GI50 [26]: 151 nM
- CC50 [26, 32]: 8710 nM
- TGI ([26]; read-out: pTGI (converted)): 759 nM
- GI50 [27]: 61.7 nM
- CC50 [27, 32]: 12000 nM
- TGI ([27]; read-out: pTGI (converted)): 603 nM
- GI50 [28]: 61.7 nM
- CC50 [28, 32]: > 100000 nM
- TGI ([28]; read-out: pTGI (converted)): 813 nM
- GI50 [29]: 36.3 nM
- CC50 [29, 32]: 17000 nM
- TGI ([29]; read-out: pTGI (converted)): 427 nM
- GI50 [30]: 46.8 nM
- CC50 [30, 32]: > 100000 nM
- TGI ([30]; read-out: pTGI (converted)): 1100 nM
- GI50 [31]: 45.7 nM
- CC50 [31, 32]: 1200 nM
- TGI ([31]; read-out: pTGI (converted)): 209 nM
